Data taken from ChEMBL document CHEMBL3352055, “Synthesis and structure-activity relationship studies of small molecule disruptors of EWS-FLI1 interactions in Ewing's sarcoma” (J Med Chem, 2014).
pIC50, pKd: −log10 of the molar value. Activity calls are given as the source filed them. No cut-off for these calls is given here.

What was measured:
[1] = Growth inhibition of human PANC1 cells after 3 days by WST1 assay; assay type: cell-based, PANC-1
Outline: (§1)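 Cells plated at 5000–15000 per well in colorless medium. TC32 and TC71 grown in RPMI with 10% FBS and 1% HEPES; PANC1 in DMEM with 10% FBS. Compounds or DMSO vehicle added the day after plating. Viable cells measured by MTT or WST-1 after 3 days. GI50 from nonlinear regression.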

[2] = Growth inhibition of human TC32 cells harboring EWS-FLI1 fusion protein after 3 days by WST1 assay; assay type: functional; conditions: TC-32, 72 h; outline: as §1
[3] = Growth inhibition of human TC71 cells harboring EWS-FLI1 fusion protein after 3 days by WST1 assay; assay type: functional; conditions: TC-71, 72 h; outline: as §1
[4] = target: Friend leukemia integration 1 transcription factor (Proto-oncogene Fli-1)/RNA-binding protein EWS (Homo sapiens) (UniProt Q01844+Q01543); experiment: (§2) Inhibition of transcriptional activity of full-length EWS-FLI1 (unknown origin) expressed in COS7 cells by NR0B1-luciferase reporter gene assay; assay type: cell-based; conditions: COS-7
Outline: (§3)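 COS7 cells transiently co-transfected with an NR0B1 luciferase reporter carrying EWS-FLI1 binding sites plus full-length EWS-FLI1 or empty pCI-neo vector. Treated 1.5 h after transfection with 0.05–15 μM compound or DMSO. Luciferase read 20 h later, quadruplicate wells, mean ± SD. IC50 from sigmoidal dose–response fit.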

[5] = target: T1, Friend leukemia integration 1 transcription factor (Proto-oncogene Fli-1)/RNA-binding protein EWS (Homo sapiens, UniProt Q01543+Q01844); experiment: Binding affinity to purified recombinant EWS-FLI1 (unknown origin) after 1 hr by colorimetric phosphatase assay; assay type: protein assay
T1 sequence (Q01844 whole entry): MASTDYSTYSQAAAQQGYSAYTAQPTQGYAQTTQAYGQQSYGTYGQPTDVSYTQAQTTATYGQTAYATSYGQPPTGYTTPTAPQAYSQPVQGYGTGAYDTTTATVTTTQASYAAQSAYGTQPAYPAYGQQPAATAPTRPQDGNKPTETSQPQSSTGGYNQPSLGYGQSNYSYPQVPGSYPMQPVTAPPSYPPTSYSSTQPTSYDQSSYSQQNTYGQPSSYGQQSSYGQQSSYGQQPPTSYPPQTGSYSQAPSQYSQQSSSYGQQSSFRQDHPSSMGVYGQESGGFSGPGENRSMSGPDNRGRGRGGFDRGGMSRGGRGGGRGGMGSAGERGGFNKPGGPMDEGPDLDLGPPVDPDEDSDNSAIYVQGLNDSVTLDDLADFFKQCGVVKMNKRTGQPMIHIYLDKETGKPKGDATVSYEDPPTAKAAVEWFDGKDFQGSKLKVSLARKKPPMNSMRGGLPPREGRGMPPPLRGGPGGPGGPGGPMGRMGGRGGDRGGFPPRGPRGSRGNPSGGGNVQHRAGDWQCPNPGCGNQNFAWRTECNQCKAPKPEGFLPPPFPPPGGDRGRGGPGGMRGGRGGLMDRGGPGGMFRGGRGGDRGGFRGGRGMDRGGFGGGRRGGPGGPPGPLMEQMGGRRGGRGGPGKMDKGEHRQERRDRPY
T1 sequence (Q01543 whole entry): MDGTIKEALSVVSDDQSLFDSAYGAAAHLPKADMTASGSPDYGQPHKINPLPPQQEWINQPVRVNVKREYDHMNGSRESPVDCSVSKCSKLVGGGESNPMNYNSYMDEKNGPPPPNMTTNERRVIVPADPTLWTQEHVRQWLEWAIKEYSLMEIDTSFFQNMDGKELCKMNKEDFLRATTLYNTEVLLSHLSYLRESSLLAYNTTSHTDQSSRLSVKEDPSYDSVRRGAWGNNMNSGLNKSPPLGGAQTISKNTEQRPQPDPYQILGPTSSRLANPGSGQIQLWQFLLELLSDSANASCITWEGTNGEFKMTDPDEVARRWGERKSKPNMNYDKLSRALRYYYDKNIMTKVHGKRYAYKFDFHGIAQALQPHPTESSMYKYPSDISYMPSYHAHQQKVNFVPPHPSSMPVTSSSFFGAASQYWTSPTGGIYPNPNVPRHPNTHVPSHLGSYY
Outline: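 His-tagged EWS-FLI1 expressed in BL21 (1 mM IPTG, 2 h at 27 °C) and purified from inclusion bodies by Ni column with on-column refolding. Plates coated overnight with 20 nM protein and blocked with 4% BSA for 1 h at RT. Biotin conjugate (1–100 μM) incubated 1 h, then HRP-streptavidin 1:5000 for 1 h at RT. Phosphatase substrate read at 405 nm. BSA-coated wells used as control. Kd taken from the saturation curve.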

[6] = target: T1, Friend leukemia integration 1 transcription factor (Proto-oncogene Fli-1)/RNA-binding protein EWS; experiment: as §2; assay type: cell-based, COS-7; outline: as §3
[7] = Cytotoxicity against african green monkey COS7 cells after 48 hrs by WST1 assay; assay type: cell-based; conditions: chlorocebus aethiops, cos-7, 48 h
Outline: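 COS7 cells (monkey kidney, lacking EWS-FLI1) grown in DMEM with 10% FBS. Compound exposure for 48 h, with viability read by WST proliferation assay.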

inhibition activity (qualitative call) [4]	pKd [5]	pIC50 [6]	Structure (SMILES)	GI50 at 72 h [1]	GI50 [2]	GI50 [3]	Activity [7]
			COc1ccc(C(=O)CC2(O)C(=O)Nc3ccc(Cl)cc32)cc1 (stereo not given)	> 10 µM	> 10 µM	> 10 µM	
			COc1ccc(C(=O)CC2(O)C(=O)Nc3c(C)ccc(C)c32)cc1 (stereo not given)	> 10 µM	> 10 µM	> 10 µM	
Active			CCOc1ccc(C(=O)CC2(O)C(=O)Nc3c(Cl)ccc(Cl)c32)cc1 (stereo not given)	> 10 µM	2.7 µM	3.57 µM	
			COc1ccc(C(=O)CC2(O)C(=O)Nc3cc(Cl)c(Cl)cc32)cc1 (stereo not given)	> 10 µM	> 10 µM	> 10 µM	
	5.32		CN(C(=O)CCCCCNC(=O)CCCC[C@H]1SCC2NC(=O)NC21)c1ccc(C(=O)CC2(O)C(=O)Nc3c(Cl)ccc(Cl)c32)cc1 (stereo not given in full)				
			Nc1ccc(C(=O)CC2(O)C(=O)Nc3c(Cl)ccc(Cl)c32)cc1 (stereo not given)	> 10 µM	> 10 µM	> 10 µM	
			COc1ccc(C(=O)CC2(O)C(=O)N(c3ccccc3)c3c(Cl)ccc(Cl)c32)cc1 (stereo not given)	> 10 µM	> 10 µM	> 10 µM	
			COc1cccc(C(=O)CC2(O)C(=O)Nc3c(Cl)ccc(Cl)c32)c1OC (stereo not given)	> 10 µM	> 10 µM	> 10 µM	
			O=C(CC1(O)C(=O)Nc2c(Cl)ccc(Cl)c21)c1ccc(Oc2ccccc2)cc1 (stereo not given)	> 10 µM	> 10 µM	> 10 µM	
			COc1ccc(C(=O)CC2(O)C(=O)Nc3c(Cl)ccc(Cl)c32)c(OC)c1OC (stereo not given)	> 10 µM	2.7 µM	4.4 µM	
		6.82	CN(C)c1ccc(C(=O)CC2(O)C(=O)Nc3c(Cl)ccc(Cl)c32)cc1 (stereo not given)	> 10 µM	0.26 µM	0.4 µM	
			O=C(CC1(O)C(=O)Nc2c(Cl)ccc(Cl)c21)c1ccc(C(F)(F)F)cc1 (stereo not given)	11 µM	2.9 µM	6.9 µM	
			COc1ccc(C(=O)CC2(O)C(=O)Nc3c(Cl)cccc32)cc1 (stereo not given)	> 10 µM	> 10 µM	> 10 µM	
Active			COc1ccc(C(=O)CC2(OC)C(=O)N(C)c3c(Cl)ccc(Cl)c32)cc1 (stereo not given)	> 10 µM	> 10 µM	> 10 µM	
		6.74	CNc1ccc(C(=O)CC2(O)C(=O)Nc3c(Cl)ccc(Cl)c32)cc1 (stereo not given)	> 10 µM	0.34 µM	0.39 µM	
			O=C(CC1(O)C(=O)Nc2c(Cl)ccc(Cl)c21)c1ccccc1 (stereo not given)	> 10 µM	> 10 µM	> 10 µM	
Dose-dependent effect		6.46	COc1ccc(C(=O)CC2(O)C(=O)Nc3c(Cl)ccc(Cl)c32)cc1 (stereo not given)	> 10 µM	0.94 µM	0.92 µM	Non-toxic

inhibition activity (qualitative call) [4]	pKd [5]	pIC50 [6]	Structure (SMILES)	GI50 at 72 h [1]	GI50 [2]	GI50 [3]	Activity [7]
Active			COc1ccc(C(=O)CC2(O)C(=O)N(C)c3c(Cl)ccc(Cl)c32)cc1 (stereo not given)	> 10 µM	2.2 µM	> 10 µM	
inactive			COc1ccc(C(=O)CC2(OC)C(=O)Nc3c(Cl)ccc(Cl)c32)cc1 (stereo not given)	> 10 µM	> 10 µM	> 10 µM	
			COc1cccc(C(=O)CC2(O)C(=O)Nc3c(Cl)ccc(Cl)c32)c1 (stereo not given)	> 10 µM	> 10 µM	> 10 µM	
		6.11	COc1ccc(C(=O)CC2(O)C(=O)Nc3c(OC)ccc(OC)c32)cc1 (stereo not given)	> 10 µM	1 µM	0.94 µM	
			N#Cc1ccc(C(=O)CC2(O)C(=O)Nc3c(Cl)ccc(Cl)c32)cc1 (stereo not given)	> 10 µM	> 10 µM	> 10 µM	
			COc1ccc(C(=O)CC2(O)C(=O)Nc3c(F)ccc(F)c32)cc1 (stereo not given)	> 10 µM	> 10 µM	> 10 µM	
		6.48	CSc1ccc(C(=O)CC2(O)C(=O)Nc3c(Cl)ccc(Cl)c32)cc1 (stereo not given)	> 10 µM	0.98 µM	0.91 µM	
			Cc1ccc(C(=O)CC2(O)C(=O)Nc3c(Cl)ccc(Cl)c32)cc1 (stereo not given)	> 10 µM	> 10 µM	> 10 µM	
inactive			COc1ccccc1C(=O)CC1(O)C(=O)Nc2c(Cl)ccc(Cl)c21 (stereo not given)	> 10 µM	> 10 µM	> 10 µM	
			COc1ccc(C(=O)CC2(O)C(=O)Nc3ccccc32)cc1 (stereo not given)	> 10 µM	> 10 µM	> 10 µM	
			COc1cc(OC)cc(C(=O)CC2(O)C(=O)Nc3c(Cl)ccc(Cl)c32)c1 (stereo not given)	> 10 µM	9 µM	> 10 µM	
			O=C(CC1(O)C(=O)Nc2c(Cl)ccc(Cl)c21)c1ccc(F)cc1 (stereo not given)	> 10 µM	> 10 µM	> 10 µM	
Active			COc1ccc(C(=O)CC2(O)C(=O)Nc3c(Cl)ccc(Cl)c32)c(OC)c1 (stereo not given)	> 10 µM	2.6 µM	2.8 µM	
			CC(C)Oc1ccc(C(=O)CC2(O)C(=O)Nc3c(Cl)ccc(Cl)c32)cc1 (stereo not given)	> 10 µM	> 10 µM	> 10 µM	
			O=C(CC1(O)C(=O)Nc2c(Cl)ccc(Cl)c21)c1ccc(I)cc1 (stereo not given)	> 10 µM	> 10 µM	> 10 µM	
			COc1ccc(C(=O)CC2(O)C(=O)Nc3cccc(Cl)c32)cc1 (stereo not given)	> 10 µM	> 10 µM	> 10 µM	
